Assay results from ChEMBL document CHEMBL1649446, “Comparative antipneumococcal activities of sulopenem and other drugs” (2009).
Converted amounts (≈) assume the structure as drawn.

Key:
Type in all cases: functional
Streptococcus pneumoniae [1] = assay: Antimicrobial activity against Streptococcus pneumoniae 10 by time-kill analysis
Procedure, shortened: (§1)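 Time-kill in cation-adjusted Mueller-Hinton broth with 5% lysed horse blood; inocula 5 × 105 to 5 × 10^6 CFU/ml; drugs at MIC, 2× and 4× MIC; 35°C shaking water bath; viable counts at 0, 3, 6, 12, 24 h. Bactericidal = ≥3 log10 CFU/ml (99.9%) drop from original inoculum; 90%/99%/99.9% killing scored per strain.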

Streptococcus pneumoniae [2] = assay: Antimicrobial activity against Streptococcus pneumoniae 12 by time-kill analysis; procedure, shortened: as §1
Streptococcus pneumoniae [3] = assay: Antimicrobial activity against Streptococcus pneumoniae 8 by time-kill analysis; procedure, shortened: as §1
Streptococcus pneumoniae [4] = assay: Antimicrobial activity against Streptococcus pneumoniae 2 by time-kill analysis; procedure, shortened: as §1
Streptococcus pneumoniae [5] = assay: Antimicrobial activity against Streptococcus pneumoniae 3 by time-kill analysis; procedure, shortened: as §1
Streptococcus pneumoniae [6] = assay: Antimicrobial activity against Streptococcus pneumoniae 9 by time-kill analysis
Procedure, shortened: as §1, with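 “12 and” for “12,”, “if” for “=”, “reduction” for “drop”, “90% and 99%” for “90%/99%/99.9%”, “also scored.” for “scored per strain.”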

Streptococcus pneumoniae [7] = assay: Antimicrobial activity against Streptococcus pneumoniae 1 by time-kill analysis
Procedure, shortened: as §1, with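 “12 and” for “12,”, “if” for “=”, “reduction” for “drop”, “90% and 99%” for “90%/99%/99.9%”, “also scored.” for “scored per strain.”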

Streptococcus pneumoniae [8] = assay: Antimicrobial activity against Streptococcus pneumoniae 6 by time-kill analysis; procedure, shortened: as §1
Streptococcus pneumoniae [9] = assay: Antimicrobial activity against Streptococcus pneumoniae 11 by time-kill analysis; procedure, shortened: as §1
Streptococcus pneumoniae [10] = assay: Antimicrobial activity against Streptococcus pneumoniae 5 by time-kill analysis
Procedure, shortened: as §1, with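 “12 and” for “12,”, “if” for “=”, “reduction” for “drop”, “90% and 99%” for “90%/99%/99.9%”, “also scored.” for “scored per strain.”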

Streptococcus pneumoniae [11] = assay: Antimicrobial activity against Streptococcus pneumoniae 4 by time-kill analysis; procedure, shortened: as §1
Streptococcus pneumoniae [12] = assay: Antimicrobial activity against Streptococcus pneumoniae 7 by time-kill analysis; procedure, shortened: as §1
Streptococcus pneumoniae [13] = assay: Antimicrobial activity against Streptococcus pneumoniae isolate 2686 by agar dilution method
Procedure, shortened: (§2)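 Agar dilution MIC on Mueller-Hinton agar with 5% sheep blood, inocula 10^4 CFU/spot; amoxicillin-clavulanate combined 1:2; S. pneumoniae ATCC 49619 quality control each run.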

Streptococcus pneumoniae [14] = assay: Antimicrobial activity against penicillin-resistant Streptococcus pneumoniae by agar dilution method; procedure, shortened: as §2
Streptococcus pneumoniae [15] = assay: Antimicrobial activity against Streptococcus pneumoniae isolate 33 by agar dilution method; procedure, shortened: as §2
Streptococcus pneumoniae [16] = assay: Antimicrobial activity against Streptococcus pneumoniae isolate 2617 by agar dilution method; procedure, shortened: as §2
Streptococcus pneumoniae [17] = assay: Antimicrobial activity against Streptococcus pneumoniae isolate 3275 by agar dilution method; procedure, shortened: as §2
Streptococcus pneumoniae [18] = assay: Antimicrobial activity against Streptococcus pneumoniae isolate 3481 by agar dilution method; procedure, shortened: as §2
Streptococcus pneumoniae [19] = assay: Antimicrobial activity against Streptococcus pneumoniae isolate 2880 by agar dilution method; procedure, shortened: as §2
Streptococcus pneumoniae [20] = assay: Antimicrobial activity against penicillin-intermediate Streptococcus pneumoniae by agar dilution method
Streptococcus pneumoniae [21] = assay: Antimicrobial activity against Streptococcus pneumoniae isolate 1055 by agar dilution method
Streptococcus pneumoniae [22] = assay: Antimicrobial activity against Streptococcus pneumoniae isolate 2874 by agar dilution method; procedure, shortened: as §2
Streptococcus pneumoniae [23] = assay: Antimicrobial activity against Streptococcus pneumoniae isolate 2688 by agar dilution method; procedure, shortened: as §2
Streptococcus pneumoniae [24] = assay: Antimicrobial activity against Streptococcus pneumoniae isolate 1564 by agar dilution method
Streptococcus pneumoniae [25] = assay: Antimicrobial activity against Streptococcus pneumoniae isolate 1146 by agar dilution method; procedure, shortened: as §2
Streptococcus pneumoniae [26] = assay: Antimicrobial activity against Streptococcus pneumoniae isolate 3458 by agar dilution method
Streptococcus pneumoniae [27] = assay: Antimicrobial activity against Streptococcus pneumoniae isolate 3681 by agar dilution method; procedure, shortened: as §2
Streptococcus pneumoniae [28] = assay: Antimicrobial activity against Streptococcus pneumoniae isolate 3346 by agar dilution method
Streptococcus pneumoniae [29] = assay: Antimicrobial activity against Streptococcus pneumoniae isolate 1384 by agar dilution method; procedure, shortened: as §2
Streptococcus pneumoniae [30] = assay: Antimicrobial activity against Streptococcus pneumoniae isolate 4747 by agar dilution method; procedure, shortened: as §2
Streptococcus pneumoniae [31] = assay: Antimicrobial activity against Streptococcus pneumoniae isolate 1147 by agar dilution method; procedure, shortened: as §2
Streptococcus pneumoniae [32] = assay: Antimicrobial activity against Streptococcus pneumoniae isolate 37 by agar dilution method; procedure, shortened: as §2
Streptococcus pneumoniae [33] = assay: Antimicrobial activity against Streptococcus pneumoniae isolate 3260 by agar dilution method
Streptococcus pneumoniae [34] = assay: Antimicrobial activity against Streptococcus pneumoniae isolate 24 by agar dilution method
Streptococcus pneumoniae [35] = assay: Antimicrobial activity against Streptococcus pneumoniae isolate 3412 by agar dilution method; procedure, shortened: as §2
Streptococcus pneumoniae [36] = assay: Antimicrobial activity against penicillin-susceptible Streptococcus pneumoniae by agar dilution method
Streptococcus pneumoniae [37] = assay: Antimicrobial activity against Streptococcus pneumoniae isolate 3791 by agar dilution method; procedure, shortened: as §2
Streptococcus pneumoniae [38] = assay: Antimicrobial activity against Streptococcus pneumoniae isolate 1397 by agar dilution method; procedure, shortened: as §2
Streptococcus pneumoniae [39] = assay: Antimicrobial activity against Streptococcus pneumoniae isolate 1424 by agar dilution method; procedure, shortened: as §2
Streptococcus pneumoniae [40] = assay: Antimicrobial activity against Streptococcus pneumoniae isolate 3282 by agar dilution method
Streptococcus pneumoniae [41] = assay: Antimicrobial activity against Streptococcus pneumoniae isolate 3587 by agar dilution method
Streptococcus pneumoniae [42] = assay: Antimicrobial activity against Streptococcus pneumoniae isolate 4755 by agar dilution method; procedure, shortened: as §2
Streptococcus pneumoniae [43] = assay: Antimicrobial activity against Streptococcus pneumoniae isolate 3263 by agar dilution method
Streptococcus pneumoniae [44] = assay: Antimicrobial activity against Streptococcus pneumoniae isolate 1394 by agar dilution method
Streptococcus pneumoniae [45] = assay: Antimicrobial activity against Streptococcus pneumoniae isolate 3455 by agar dilution method
Streptococcus pneumoniae [46] = assay: Antimicrobial activity against Streptococcus pneumoniae isolate 3374 by agar dilution method; procedure, shortened: as §2

Work on `C[C@@H](O)[C@H]1C(=O)N2C(C(=O)O)=C(S[C@@H]3CN[C@H](C(=O)Nc4cccc(C(=O)O)c4)C3)[C@H](C)[C@H]12` [ERTAPENEM] yielded an MIC (Streptococcus pneumoniae [1]) of 0.12 µg/mL (≈ 0.252 µM), an MIC (Streptococcus pneumoniae [2]) of 0.5 µg/mL (≈ 1.05 µM) and an MIC (Streptococcus pneumoniae [3]) of 1 µg/mL (≈ 2.1 µM). It also gave an MIC (Streptococcus pneumoniae [4]) of 0.03 µg/mL (≈ 0.0631 µM), an MIC (Streptococcus pneumoniae [5]) of 0.25 µg/mL (≈ 0.526 µM) and an MIC (Streptococcus pneumoniae [6]) of 0.12 µg/mL (≈ 0.252 µM). The MIC (Streptococcus pneumoniae [7]) was 0.03 µg/mL (≈ 0.0631 µM), the MIC (Streptococcus pneumoniae [8]) was 0.12 µg/mL (≈ 0.252 µM) and the MIC (Streptococcus pneumoniae [9]) was 2 µg/mL (≈ 4.21 µM). It also gave an MIC (Streptococcus pneumoniae [10]) of 4 µg/mL (≈ 8.41 µM), an MIC (Streptococcus pneumoniae [11]) of 1 µg/mL (≈ 2.1 µM) and an MIC (Streptococcus pneumoniae [12]) of 2 µg/mL (≈ 4.21 µM).

In the case of `C=CC1=C(C(=O)O)N2C(=O)[C@@H](NC(=O)/C(=N\O)c3csc(N)n3)[C@H]2SC1` [CEFDINIR], the MIC (Streptococcus pneumoniae [1]) is reported as 0.25 µg/mL (≈ 0.632 µM), the MIC (Streptococcus pneumoniae [2]) is reported as 4 µg/mL (≈ 10.1 µM) and the MIC (Streptococcus pneumoniae [3]) is reported as 16 µg/mL (≈ 40.5 µM). The MIC (Streptococcus pneumoniae [4]) was 0.06 µg/mL (≈ 0.152 µM), the MIC (Streptococcus pneumoniae [5]) was 0.5 µg/mL (≈ 1.26 µM) and the MIC (Streptococcus pneumoniae [6]) was 1 µg/mL (≈ 2.53 µM). The MIC (Streptococcus pneumoniae [13]) was 8 µg/mL (≈ 20.2 µM), the MIC50 (Streptococcus pneumoniae [14]) was 8 µg/mL (≈ 20.2 µM) and the MIC90 (Streptococcus pneumoniae [14]) was 8 µg/mL (≈ 20.2 µM). For the same compound, the MIC (Streptococcus pneumoniae [15]) was 8 µg/mL (≈ 20.2 µM), the MIC (Streptococcus pneumoniae [16]) was 4 µg/mL (≈ 10.1 µM) and the MIC (Streptococcus pneumoniae [17]) was 2 µg/mL (≈ 5.06 µM). The MIC (Streptococcus pneumoniae [18]) was 4 µg/mL (≈ 10.1 µM), the MIC (Streptococcus pneumoniae [19]) was 4 µg/mL (≈ 10.1 µM) and the MIC50 (Streptococcus pneumoniae [20]) was 0.5 µg/mL (≈ 1.26 µM). For the same compound, the MIC90 (Streptococcus pneumoniae [20]) was 4 µg/mL (≈ 10.1 µM), the MIC (Streptococcus pneumoniae [21]) was 8 µg/mL (≈ 20.2 µM) and the MIC (Streptococcus pneumoniae [22]) was 8 µg/mL (≈ 20.2 µM). For the same compound, the MIC (Streptococcus pneumoniae [23]) was 16 µg/mL (≈ 40.5 µM), the MIC (Streptococcus pneumoniae [24]) was 32 µg/mL (≈ 80.9 µM) and the MIC (Streptococcus pneumoniae [25]) was 8 µg/mL (≈ 20.2 µM). The MIC (Streptococcus pneumoniae [26]) was 8 µg/mL (≈ 20.2 µM), the MIC (Streptococcus pneumoniae [7]) was 0.12 µg/mL (≈ 0.303 µM) and the MIC (Streptococcus pneumoniae [27]) was 8 µg/mL (≈ 20.2 µM). For the same compound, the MIC (Streptococcus pneumoniae [28]) was 8 µg/mL (≈ 20.2 µM), the MIC (Streptococcus pneumoniae [29]) was 8 µg/mL (≈ 20.2 µM) and the MIC (Streptococcus pneumoniae [30]) was 4 µg/mL (≈ 10.1 µM). The MIC (Streptococcus pneumoniae [31]) was 8 µg/mL (≈ 20.2 µM), the MIC (Streptococcus pneumoniae [32]) was 4 µg/mL (≈ 10.1 µM) and the MIC (Streptococcus pneumoniae [33]) was 8 µg/mL (≈ 20.2 µM). It also gave an MIC (Streptococcus pneumoniae [34]) of 4 µg/mL (≈ 10.1 µM), an MIC (Streptococcus pneumoniae [8]) of 1 µg/mL (≈ 2.53 µM) and an MIC (Streptococcus pneumoniae [35]) of 4 µg/mL (≈ 10.1 µM). For the same compound, the MIC50 (Streptococcus pneumoniae [36]) was 0.06 µg/mL (≈ 0.152 µM), the MIC90 (Streptococcus pneumoniae [36]) was 0.125 µg/mL (≈ 0.316 µM) and the MIC (Streptococcus pneumoniae [37]) was 8 µg/mL (≈ 20.2 µM). The MIC (Streptococcus pneumoniae [9]) was 4 µg/mL (≈ 10.1 µM), the MIC (Streptococcus pneumoniae [38]) was 4 µg/mL (≈ 10.1 µM) and the MIC (Streptococcus pneumoniae [39]) was 8 µg/mL (≈ 20.2 µM). It also gave an MIC (Streptococcus pneumoniae [10]) of 8 µg/mL (≈ 20.2 µM), an MIC (Streptococcus pneumoniae [11]) of 16 µg/mL (≈ 40.5 µM) and an MIC (Streptococcus pneumoniae [12]) of 4 µg/mL (≈ 10.1 µM). The MIC (Streptococcus pneumoniae [40]) was 8 µg/mL (≈ 20.2 µM), the MIC (Streptococcus pneumoniae [41]) was 8 µg/mL (≈ 20.2 µM) and the MIC (Streptococcus pneumoniae [42]) was 4 µg/mL (≈ 10.1 µM). For the same compound, the MIC (Streptococcus pneumoniae [43]) was 8 µg/mL (≈ 20.2 µM), the MIC (Streptococcus pneumoniae [44]) was 8 µg/mL (≈ 20.2 µM) and the MIC (Streptococcus pneumoniae [45]) was 8 µg/mL (≈ 20.2 µM). For the same compound, the MIC (Streptococcus pneumoniae [46]) was 4 µg/mL (≈ 10.1 µM).
